For three molecules, inhibition results are on record in ChEMBL document CHEMBL5653631, “A Potent and Selective ULK1 Inhibitor Suppresses Autophagy and Sensitizes Cancer Cells to Nutrient Stress” (iScience, 2018).

Test [1] deals with Dual specificity tyrosine-phosphorylation-regulated kinase 1B (Homo sapiens) (UniProt Q9Y463). The experiment in a line: Inhibition of human recombinant DYRK1B at 40 nM in presence of ATP by radiometric assay relative to control.
Test [2] deals with T1, Tyrosine-protein kinase TXK (Homo sapiens) (UniProt P42681).
T1 sequence (whole entry): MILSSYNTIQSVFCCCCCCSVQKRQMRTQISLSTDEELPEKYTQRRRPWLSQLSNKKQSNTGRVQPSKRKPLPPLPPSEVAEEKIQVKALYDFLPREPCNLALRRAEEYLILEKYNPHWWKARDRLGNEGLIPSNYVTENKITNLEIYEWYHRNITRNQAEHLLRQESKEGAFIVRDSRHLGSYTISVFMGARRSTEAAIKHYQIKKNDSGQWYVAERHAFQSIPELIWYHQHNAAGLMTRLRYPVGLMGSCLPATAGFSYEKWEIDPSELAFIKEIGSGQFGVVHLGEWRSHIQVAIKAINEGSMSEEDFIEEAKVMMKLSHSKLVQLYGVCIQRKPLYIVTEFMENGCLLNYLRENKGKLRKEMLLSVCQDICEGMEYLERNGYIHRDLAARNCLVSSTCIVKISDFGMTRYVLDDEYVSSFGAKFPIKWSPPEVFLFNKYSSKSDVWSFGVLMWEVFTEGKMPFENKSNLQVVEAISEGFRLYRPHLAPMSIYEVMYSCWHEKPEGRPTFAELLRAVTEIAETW
The experiment in a line: Inhibition of human recombinant TXK at 40 nM in presence of ATP by radiometric assay relative to control.

Test [3] has as its target T2, MAP/microtubule affinity-regulating kinase 4 (Homo sapiens) (UniProt Q96L34).
T2 sequence (whole entry): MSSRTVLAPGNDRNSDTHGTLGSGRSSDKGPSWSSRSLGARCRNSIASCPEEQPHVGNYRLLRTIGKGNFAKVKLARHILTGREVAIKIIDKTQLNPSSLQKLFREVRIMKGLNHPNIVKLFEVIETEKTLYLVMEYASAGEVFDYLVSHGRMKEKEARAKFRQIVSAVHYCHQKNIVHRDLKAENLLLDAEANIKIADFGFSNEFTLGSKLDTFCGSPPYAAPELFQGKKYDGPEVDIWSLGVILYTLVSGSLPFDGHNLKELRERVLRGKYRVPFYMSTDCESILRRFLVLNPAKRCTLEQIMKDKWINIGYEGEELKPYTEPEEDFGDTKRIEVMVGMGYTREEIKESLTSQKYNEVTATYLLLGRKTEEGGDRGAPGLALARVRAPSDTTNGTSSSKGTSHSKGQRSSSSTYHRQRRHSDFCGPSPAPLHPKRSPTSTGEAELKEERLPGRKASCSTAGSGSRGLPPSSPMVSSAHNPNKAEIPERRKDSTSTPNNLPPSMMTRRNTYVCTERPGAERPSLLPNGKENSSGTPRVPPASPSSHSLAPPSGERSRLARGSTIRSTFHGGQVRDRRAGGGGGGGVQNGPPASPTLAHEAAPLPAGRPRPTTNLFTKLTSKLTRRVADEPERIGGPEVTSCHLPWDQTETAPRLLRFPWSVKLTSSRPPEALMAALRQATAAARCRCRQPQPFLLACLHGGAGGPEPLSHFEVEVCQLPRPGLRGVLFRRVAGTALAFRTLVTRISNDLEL
As to the kind of experiment: Inhibition of human recombinant MARK4 at 500 nM in presence of ATP by radiometric assay relative to control.

The target in test [4] is Serine/threonine-protein kinase PLK2 (Homo sapiens) (UniProt Q9NYY3). The experiment in a line: Inhibition of human recombinant PLK2 at 500 nM in presence of ATP by radiometric assay relative to control.
Chain of Serine/threonine-protein kinase PLK2 (Homo sapiens) (Q9NYY3 whole entry, looked up): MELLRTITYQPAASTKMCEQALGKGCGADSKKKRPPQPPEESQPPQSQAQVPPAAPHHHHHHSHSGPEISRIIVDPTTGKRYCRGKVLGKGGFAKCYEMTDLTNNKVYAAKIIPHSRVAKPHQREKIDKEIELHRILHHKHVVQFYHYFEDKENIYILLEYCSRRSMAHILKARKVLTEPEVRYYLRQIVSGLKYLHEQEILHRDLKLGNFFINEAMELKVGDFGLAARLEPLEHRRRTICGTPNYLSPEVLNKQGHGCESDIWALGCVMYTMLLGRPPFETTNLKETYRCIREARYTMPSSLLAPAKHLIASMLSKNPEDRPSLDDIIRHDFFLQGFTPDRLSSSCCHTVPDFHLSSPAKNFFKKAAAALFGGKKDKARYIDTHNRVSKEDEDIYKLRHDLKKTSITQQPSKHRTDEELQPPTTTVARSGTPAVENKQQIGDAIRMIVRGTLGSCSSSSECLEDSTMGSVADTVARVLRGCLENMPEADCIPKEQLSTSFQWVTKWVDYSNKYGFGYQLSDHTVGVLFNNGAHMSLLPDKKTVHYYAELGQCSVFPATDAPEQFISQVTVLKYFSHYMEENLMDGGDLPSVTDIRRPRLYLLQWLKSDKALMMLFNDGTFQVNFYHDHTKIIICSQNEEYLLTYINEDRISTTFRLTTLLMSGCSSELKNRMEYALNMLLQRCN
Test [5] addresses Mitogen-activated protein kinase kinase kinase 9 (Homo sapiens) (UniProt P80192). The experiment in a line: Inhibition of human recombinant MLK1 at 500 nM in presence of ATP by radiometric assay relative to control.
The target in test [6] is Serine/threonine-protein kinase 4 (Homo sapiens) (UniProt Q13043). As to the kind of experiment: Inhibition of human recombinant MST1 at 500 nM in presence of ATP by radiometric assay relative to control.
Chain of Serine/threonine-protein kinase 4 (Homo sapiens) (Q13043 whole entry, looked up): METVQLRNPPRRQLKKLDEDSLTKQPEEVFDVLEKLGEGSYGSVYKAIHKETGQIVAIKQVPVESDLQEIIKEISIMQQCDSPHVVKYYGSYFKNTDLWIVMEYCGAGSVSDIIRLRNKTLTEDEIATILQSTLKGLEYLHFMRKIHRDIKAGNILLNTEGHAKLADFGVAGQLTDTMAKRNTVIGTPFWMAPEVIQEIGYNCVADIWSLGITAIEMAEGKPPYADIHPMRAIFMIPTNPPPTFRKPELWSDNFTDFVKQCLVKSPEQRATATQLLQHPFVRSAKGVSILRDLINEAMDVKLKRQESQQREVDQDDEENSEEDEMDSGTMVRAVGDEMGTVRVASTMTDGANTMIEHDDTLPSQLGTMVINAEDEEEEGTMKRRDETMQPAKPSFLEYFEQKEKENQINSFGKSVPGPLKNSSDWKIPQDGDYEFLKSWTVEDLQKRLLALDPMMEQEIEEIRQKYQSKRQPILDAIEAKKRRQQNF
In test [7] the target is RAC-beta serine/threonine-protein kinase (Homo sapiens) (UniProt P31751). As to the kind of experiment: Inhibition of human recombinant AKT2 at 15 nM in presence of ATP by radiometric assay relative to control. In a few lines: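 Panel of 327 recombinant human kinases in radiometric activity assays, each screened in duplicate at a single inhibitor concentration; percent activity remaining relative to vehicle control, percent inhibition taken as 100 minus activity remaining.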
Chain of RAC-beta serine/threonine-protein kinase (Homo sapiens) (P31751 whole entry): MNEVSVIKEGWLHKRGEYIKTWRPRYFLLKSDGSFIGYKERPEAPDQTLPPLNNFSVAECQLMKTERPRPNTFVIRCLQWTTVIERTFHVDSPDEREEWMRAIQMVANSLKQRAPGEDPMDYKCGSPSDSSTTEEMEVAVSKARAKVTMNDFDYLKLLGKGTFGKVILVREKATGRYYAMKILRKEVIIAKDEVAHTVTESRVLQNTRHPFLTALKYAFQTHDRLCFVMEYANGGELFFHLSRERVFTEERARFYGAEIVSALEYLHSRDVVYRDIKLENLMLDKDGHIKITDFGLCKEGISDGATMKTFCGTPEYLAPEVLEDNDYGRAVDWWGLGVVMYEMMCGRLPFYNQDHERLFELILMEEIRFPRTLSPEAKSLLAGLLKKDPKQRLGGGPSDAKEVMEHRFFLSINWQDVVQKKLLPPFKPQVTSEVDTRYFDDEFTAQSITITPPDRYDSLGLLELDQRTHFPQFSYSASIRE

The target in test [8] is T3, Serine/threonine-protein kinase ULK1 (Homo sapiens) (UniProt O75385).
T3 sequence (whole entry): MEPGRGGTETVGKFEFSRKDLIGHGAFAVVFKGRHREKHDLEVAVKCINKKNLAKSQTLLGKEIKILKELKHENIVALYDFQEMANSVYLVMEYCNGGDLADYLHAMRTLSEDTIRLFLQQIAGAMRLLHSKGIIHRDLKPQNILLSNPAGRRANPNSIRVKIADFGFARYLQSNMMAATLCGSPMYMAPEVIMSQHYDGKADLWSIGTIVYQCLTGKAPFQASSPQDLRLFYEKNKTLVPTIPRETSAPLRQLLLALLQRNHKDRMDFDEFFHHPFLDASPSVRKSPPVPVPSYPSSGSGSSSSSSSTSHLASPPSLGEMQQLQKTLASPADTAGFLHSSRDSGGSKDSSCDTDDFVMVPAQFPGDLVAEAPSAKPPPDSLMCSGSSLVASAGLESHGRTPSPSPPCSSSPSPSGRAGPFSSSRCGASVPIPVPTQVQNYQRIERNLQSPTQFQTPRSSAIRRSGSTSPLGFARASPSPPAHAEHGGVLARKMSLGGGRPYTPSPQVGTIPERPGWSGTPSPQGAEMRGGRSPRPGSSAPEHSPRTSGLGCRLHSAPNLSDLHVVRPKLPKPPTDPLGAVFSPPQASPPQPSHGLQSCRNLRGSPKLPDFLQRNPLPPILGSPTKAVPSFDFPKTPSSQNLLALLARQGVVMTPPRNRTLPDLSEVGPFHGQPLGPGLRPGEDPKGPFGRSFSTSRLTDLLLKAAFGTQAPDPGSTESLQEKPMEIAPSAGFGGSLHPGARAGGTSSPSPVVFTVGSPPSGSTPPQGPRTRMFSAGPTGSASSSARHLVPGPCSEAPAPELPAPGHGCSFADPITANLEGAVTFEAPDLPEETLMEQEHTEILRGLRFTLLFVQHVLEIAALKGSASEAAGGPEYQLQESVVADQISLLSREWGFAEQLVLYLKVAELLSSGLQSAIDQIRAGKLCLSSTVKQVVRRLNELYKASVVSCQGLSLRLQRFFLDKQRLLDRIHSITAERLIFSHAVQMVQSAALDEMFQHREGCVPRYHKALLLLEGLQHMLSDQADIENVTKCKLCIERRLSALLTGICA
The experiment in a line: Inhibition of human recombinant ULK1 at 15 nM in presence of ATP by radiometric assay relative to control.

Chain of Mitogen-activated protein kinase kinase kinase 9 (Homo sapiens) (P80192 whole entry, looked up): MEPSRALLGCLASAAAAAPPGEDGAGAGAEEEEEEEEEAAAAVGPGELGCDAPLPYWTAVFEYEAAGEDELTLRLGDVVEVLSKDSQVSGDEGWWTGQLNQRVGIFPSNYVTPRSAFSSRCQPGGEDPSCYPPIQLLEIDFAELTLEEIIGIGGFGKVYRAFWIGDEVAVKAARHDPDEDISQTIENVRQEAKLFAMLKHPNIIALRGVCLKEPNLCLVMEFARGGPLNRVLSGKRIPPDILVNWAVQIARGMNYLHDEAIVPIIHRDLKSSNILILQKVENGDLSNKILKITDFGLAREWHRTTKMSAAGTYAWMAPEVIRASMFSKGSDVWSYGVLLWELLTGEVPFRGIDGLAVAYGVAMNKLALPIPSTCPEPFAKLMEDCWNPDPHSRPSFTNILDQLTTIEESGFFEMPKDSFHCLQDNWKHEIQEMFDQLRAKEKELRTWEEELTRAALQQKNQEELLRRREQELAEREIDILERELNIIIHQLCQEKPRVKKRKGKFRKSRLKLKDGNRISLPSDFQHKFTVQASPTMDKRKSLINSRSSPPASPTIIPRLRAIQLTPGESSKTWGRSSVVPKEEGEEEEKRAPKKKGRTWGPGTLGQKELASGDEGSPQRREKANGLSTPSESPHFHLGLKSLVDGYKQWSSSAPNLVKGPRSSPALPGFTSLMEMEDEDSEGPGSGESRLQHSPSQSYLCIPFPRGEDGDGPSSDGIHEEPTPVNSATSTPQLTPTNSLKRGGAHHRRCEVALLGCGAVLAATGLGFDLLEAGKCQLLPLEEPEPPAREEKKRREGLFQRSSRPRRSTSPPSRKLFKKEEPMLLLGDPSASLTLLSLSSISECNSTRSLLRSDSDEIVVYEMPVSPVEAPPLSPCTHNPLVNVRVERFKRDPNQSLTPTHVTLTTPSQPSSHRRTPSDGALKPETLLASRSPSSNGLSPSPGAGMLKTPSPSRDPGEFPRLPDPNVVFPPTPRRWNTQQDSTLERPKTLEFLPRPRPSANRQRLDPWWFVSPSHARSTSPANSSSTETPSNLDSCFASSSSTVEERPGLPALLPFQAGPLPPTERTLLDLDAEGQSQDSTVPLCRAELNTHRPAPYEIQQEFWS
Chain of Dual specificity tyrosine-phosphorylation-regulated kinase 1B (Homo sapiens) (Q9Y463 whole entry, looked up): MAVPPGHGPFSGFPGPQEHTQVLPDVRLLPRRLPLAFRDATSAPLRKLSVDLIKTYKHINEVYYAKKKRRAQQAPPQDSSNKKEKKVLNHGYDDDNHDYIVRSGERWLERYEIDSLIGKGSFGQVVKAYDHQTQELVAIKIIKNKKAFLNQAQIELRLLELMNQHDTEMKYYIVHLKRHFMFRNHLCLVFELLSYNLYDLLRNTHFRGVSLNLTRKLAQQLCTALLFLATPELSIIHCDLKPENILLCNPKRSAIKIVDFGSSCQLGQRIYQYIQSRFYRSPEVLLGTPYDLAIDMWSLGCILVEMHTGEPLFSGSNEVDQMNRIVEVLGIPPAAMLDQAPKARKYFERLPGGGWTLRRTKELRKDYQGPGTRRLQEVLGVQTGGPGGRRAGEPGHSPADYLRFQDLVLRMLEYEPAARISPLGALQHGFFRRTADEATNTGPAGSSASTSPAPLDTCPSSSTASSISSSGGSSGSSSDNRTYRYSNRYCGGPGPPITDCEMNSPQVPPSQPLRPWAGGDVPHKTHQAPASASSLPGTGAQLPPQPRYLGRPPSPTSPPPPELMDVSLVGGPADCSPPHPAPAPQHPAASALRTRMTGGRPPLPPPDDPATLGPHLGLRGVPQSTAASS

As a reminder, the inhibition is the percentage by which the read-out fell short of the control. Take `O=C(N[C@@H](C1CC1)C(F)(F)F)c1cc(-c2cnn3cc(-c4ccc(F)cc4)cnc23)cs1`: the inhibition came to 31% in test [1] and 13% in test [2].
Take `CNC(=O)c1ccccc1Oc1nc(Nc2cc(OC)c(OC)c(OC)c2)ncc1Br`: the inhibition in test [3] stood at 58%; in test [4], 4%; in test [5] it was 87%; in test [6] it was 0%.
`CC(C)[C@H](NC(=O)c1cc(-c2cnn3cc(-c4ccc(OCCN5CCCCC5)cc4)cnc23)cs1)C(F)(F)F`: the inhibition was found to be 0% in test [7] and 88% in test [8].
